Test results reported in ChEMBL document CHEMBL4414577, “Discovery of Pyrrolo[2,3-b]pyridine (1,7-Dideazapurine) Nucleoside Analogues as Anti-Trypanosoma cruzi Agents” (J Med Chem, 2019).
Activity calls are given as the source filed them. The calls are words filed in the database; no cut-off is given here.

Assays:
[1] = Cytotoxicity against human MRC5 SV2 cells assessed as reduction in cell viability incubated for 3 days by resazurin dye based assay; settings: MRC-5 SV2, 72 h
[2] = Selectivity index, ratio for EC50 for human MRC5 SV2 cells to EC50 for Trypanosoma cruzi Tulahuen CL2 amastigotes infected in human MRC5 SV2 cells; assay type: toxicity, cell-based; settings: read-out: Ratio EC50
[3] = Drug metabolism in rat liver microsomes assessed as UGT-mediated metabolism by measuring compound remaining at 5 uM incubated for 15 mins in presence of UDPGA by UPLC-MS analysis; assay type: ADME; settings: read-out: Stability
Procedure, shortened: (§1)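 Compound incubated with male mouse, rat, dog or pooled human S9 fractions, with NADPH (phase I) or […], sampled at 0, 15, 30 and 60 min. Read-out is percent parent remaining. Two independent experiments of two biological replicates; diclofenac and fluconazole used as assay controls.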

[4] = Drug metabolism in dog liver microsomes assessed as CYP450-mediated metabolism by measuring parent compound remaining at 5 uM measured immediately in presence of NADPH by UPLC-MS analysis; assay type: ADME, Canis lupus familiaris; settings: read-out: Stability; procedure, shortened: as §1
[5] = tested on: Trypanosoma cruzi; assay: In vivo antitrypanosomal activity against Trypanosoma cruzi Y trypomastigotes infected in Swiss mouse assessed as mouse survival at 25 mg/kg, po administered twice daily via gavage for 5 days starting from 5 days post-infection and measured daily up to 40 days post-infection; assay type: functional, organism-based
Procedure, shortened: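 Male Swiss Webster mice (18-20 g, 4-5 weeks) infected i.p. with 10⁴ Y-strain bloodstream trypomastigotes; six per group. Oral gavage from 5 dpi for 5 consecutive days: test compound at 25 mg/kg b.i.d. (2.0 mg/mL in 10% EtOH, 0.1 M citrate pH 3.02), benznidazole at 100 mg/kg s.i.d. Parasites counted in 5 μL tail blood to 30 dpi; mortality followed daily to 40 dpi.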

[6] = tested on: Trypanosoma cruzi; assay: In vivo antitrypanosomal activity against Trypanosoma cruzi Y trypomastigotes infected in Swiss mouse assessed as reduction in parasitemia at 25 mg/kg, po administered twice daily for 5 days with 2 days interval for 3 cycles and measured up to 30 days post-infection by light microscopy; assay type: functional, organism-based
Procedure, shortened: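 Male Swiss Webster mice infected i.p. with 10⁴ Y-strain bloodstream trypomastigotes; six per group. Oral gavage from 5 dpi for 15 days (three 5-day rounds, 2 days off): test compound 25 mg/kg b.i.d., benznidazole 100 mg/kg s.i.d. Parasites counted in 5 μL tail blood to 30 dpi; mortality followed to 53 dpi.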

[7] = Toxicity in Swiss Webster mouse infected with Trypanosoma cruzi Y trypomastigotes assessed as body weight loss at 25 mg/kg, po administered twice daily for 5 days with 2 days interval for 3 cycles; assay type: organism-based; settings: in vivo
Procedure, shortened: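 Y-strain-infected male Swiss Webster mice were dosed orally for 15 days (three rounds of 5 days, 2 drug-free days between) starting at 5 dpi. Regimens were 25 mg/kg b.i.d. or benznidazole 100 mg/kg s.i.d. Weight loss was recorded as a sign of toxicity, with mortality checked daily up to 53 dpi. There were six mice per group.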

remaining at 0.25 h, 5 µM [3]: 97% | remaining at 0 min, 5 µM [4]: 100%
Compound: Nc1ccnc2c1c(I)cn2[C@@H]1O[C@H](CO)[C@@H](O)[C@H]1O
EC50 [1]: > 64 µM | selectivity ratio [2]: > 1600 | Activity [5]: Active | Activity [6]: Active | Activity [7]: Non-Toxic
